GASC1 inh: inhibitors of GASC-1 (KDM4C) histone demethylase, primary screen, biochemical, single concentration HTS. Lysine-specific demethylase 4C (Homo sapiens), Q9H3R0. GST-KDM4C 2-372, H3K9me3 peptide, LANCE TR-FRET. inhibition, % at 12.5 µM. actives 0.15% (n = 96,000). AID 720574, 2013;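 active means mean replicate inhibition above about 25%, with at least 55% of replicates also reaching it, limit read from the data, passing the limit was not always enough; inconclusive means only one of those two conditions met; inactive means neither condition met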
Target sequence (Q9H3R0 2-372 limits assumed): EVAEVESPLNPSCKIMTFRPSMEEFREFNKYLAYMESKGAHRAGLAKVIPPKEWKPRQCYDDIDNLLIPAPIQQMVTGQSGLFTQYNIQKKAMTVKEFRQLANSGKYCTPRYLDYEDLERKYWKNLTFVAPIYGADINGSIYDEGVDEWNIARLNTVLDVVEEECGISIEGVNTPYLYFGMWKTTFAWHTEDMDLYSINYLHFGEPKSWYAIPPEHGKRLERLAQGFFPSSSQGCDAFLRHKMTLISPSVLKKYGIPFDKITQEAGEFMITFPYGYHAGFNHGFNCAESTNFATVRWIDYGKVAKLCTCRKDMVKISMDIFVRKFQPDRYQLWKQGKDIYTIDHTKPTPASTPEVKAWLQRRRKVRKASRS
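material = GST-tagged GASC-1 (JMJD2C) catalytic fragment, aa 2-372 | amount = enzyme final amount 10 nM | medium = HEPES buffer, pH 7.5, plus ascorbate | also added = H3K9me3 peptide substrate, Fe(II), 2-oxoglutarate | dosing = single dose | times = 30 min demethylation and 1 h detection at room temperature | detection = LANCE TR-FRET | read-out basis = Fall in 671/618 emission ratio as inhibition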
Pf Dd2 inh: P. falciparum Dd2 growth inhibitors, primary screen, SYBR Green fluorescence, single dose replicates; 72 h; active compounds read low; activity change, % at 10 µM; actives 2.3% (n = 94,000); in the data active means activity change below about -80%; inconclusive means no clear call, values can overlap the other calls
T cruzi growth-1: T. cruzi intracellular proliferation inhibitors, primary screen, cell-based, beta-gal Tulahuen parasites, NIH3T3 host, luminescence | T. cruzi beta-gal in NIH3T3, GalScreen luminescence, 90 h | actives 5.9% (n = 77,000) | inhibition, % at 8.34 µM | AID 624255, 2012;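 active means mean inhibition above about 93%, with at least 55% of replicates each passing it, limit read from the data, passing the limit was not always enough; inconclusive means only one of those two conditions holds; inactive means neither condition holds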
IDH1 mut inh: inhibitors of IDH1 R132H reductase, primary screen, biochemical, plate reader, single point; Isocitrate dehydrogenase [NADP] cytoplasmic (Homo sapiens), O75874; diaphorase/resazurin fluorescence, 60 min; inhibition, % at 10 µM; actives 0.18% (n = 70,000); AID 624101, 2012; in the data active means inhibition above about 34%; inconclusive means no clear call, values can overlap the other calls; inactive means below about 11%
Target sequence (O75874 whole entry R132H): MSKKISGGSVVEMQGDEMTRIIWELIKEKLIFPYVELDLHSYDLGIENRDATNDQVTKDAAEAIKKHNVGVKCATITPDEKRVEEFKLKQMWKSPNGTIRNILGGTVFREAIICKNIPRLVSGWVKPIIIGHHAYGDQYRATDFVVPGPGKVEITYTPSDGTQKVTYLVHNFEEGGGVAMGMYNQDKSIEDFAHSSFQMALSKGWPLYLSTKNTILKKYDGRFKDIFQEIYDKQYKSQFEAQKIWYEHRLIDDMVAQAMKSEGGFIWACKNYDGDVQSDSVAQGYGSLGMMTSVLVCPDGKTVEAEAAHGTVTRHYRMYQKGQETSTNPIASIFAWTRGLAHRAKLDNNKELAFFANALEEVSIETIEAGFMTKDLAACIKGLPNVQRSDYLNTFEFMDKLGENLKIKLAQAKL
T cruzi growth-2: T. cruzi intracellular proliferation inhibitors, confirmation, cell-based, NIH3T3 host, beta-gal parasite, luminescence, cherry-pick; T. cruzi beta-gal in NIH3T3, GalScreen luminescence, 90 h; shares compounds with T cruzi growth-1; actives 72% (n = 5,600); AID 651739, 2012; inhibition, % at 8.35 µM;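 active means mean replicate inhibition above about 95% and at least 55% of replicates individually reaching it, limit read from the data; inconclusive means only one of the two criteria is met; inactive means neither criterion is met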
T cruzi growth-3: inhibitors of intracellular T. cruzi replication, confirmation, NIH3T3 host cells, beta-gal parasites, cherry-pick, set 2; shares compounds with T cruzi growth-1; actives 21% (n = 5,600); AID 651740, 2012; T. cruzi beta-gal in NIH3T3, GalScreen luminescence, 90 h; inhibition, % at 2.09 µM;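 active means mean inhibition above about 95%, with at least 55% of replicates also reaching it, limit read from the data; inconclusive means meets just one of the two conditions; inactive means meets neither condition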
NIH3T3 tox: cytotoxicity in mouse NIH/3T3 fibroblasts, confirmation, cytotoxicity control for T. cruzi proliferation inhibitor project, cell-based, cherry-pick, single point; cytotoxicity (signal decrease), % at 8.35 µM; shares compounds with T cruzi growth-1; NIH/3T3 viability, CellTiter-Glo ATP luminescence, 90 h; actives 14% (n = 5,600);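 active means mean signal decrease across replicates above about 35% based on untreated-well scatter, with enough replicates individually passing, limit read from the data; inconclusive means no rule stated though some were filed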
NIH3T3 tox 2: NIH/3T3 fibroblast cytotoxicity, confirmation, cytotoxicity control, cell-based, cherry-pick, single point, set 2 | shares compounds with T cruzi growth-1 | NIH/3T3 viability, CellTiter-Glo ATP luminescence, 90 h | inhibition, % at 24.9 µM | actives 56% (n = 5,600) | AID 651744, 2012;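 active means mean loss of cell viability signal at or above a set limit, and enough replicates individually reaching it; inconclusive means meets only the mean limit or only the replicate share; inactive means meets neither condition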
Of the large screens only hits and unclear results are named; the others gave an inactive call (follow-up assays come after a bar, where shown). Shown are actives, neighbours in structure and some others; about 5.9% of the full set was active somewhere.

O=C(NCCN1CCCCC1)[C@H]1N[C@H]2c3ccc(-c4ccncc4)c(=O)n3C[C@H]2[C@@H]1CO	T cruzi growth-1 102 (no result: IDH1 mut inh) | T cruzi growth-2 inactive | T cruzi growth-3 inactive | NIH3T3 tox inactive | NIH3T3 tox 2 inactive
O=C(Nc1ccc(F)cc1)N1CC(=O)N2[C@H](C1)[C@@H](c1ccc(Br)cc1)[C@@H]2CO	none (no result: T cruzi growth-1, IDH1 mut inh)
CO[C@@H]1CN(C)C(=O)c2ccc(NC(C)=O)cc2OC[C@@H](C)N(C(=O)C2CCOCC2)C[C@@H]1C	none
O=C(C1CCC1)N1CCCCN2[C@H](CO)[C@@H](c3ccc(C#CC4(O)CCCC4)cc3)[C@@H]2C1	none (no result: IDH1 mut inh)
CC(C)NC(=O)N1[C@H](CO)[C@@H](c2ccc(C#CC3CC3)cc2)[C@@H]1C#N	T cruzi growth-1 inconclusive (no result: IDH1 mut inh) | T cruzi growth-2 107.0 | T cruzi growth-3 inactive | NIH3T3 tox inactive | NIH3T3 tox 2 inactive
COc1cccc(S(=O)(=O)N2CCCCN3[C@H](CO)[C@@H](c4ccc(C#CC5CC5)cc4)[C@H]3C2)c1	T cruzi growth-1 104 (no result: IDH1 mut inh) | T cruzi growth-2 98 | T cruzi growth-3 inactive | NIH3T3 tox 45 | NIH3T3 tox 2 105
O=C(NCc1ccc(F)cc1)[C@H]1[C@H](CO)[C@H]2Cn3c(ccc(C4=CCCCC4)c3=O)[C@@H]1N2	none (no result: Pf Dd2 inh, IDH1 mut inh)
COc1ccc(NC(=O)N(C)C[C@@H]2Oc3ccc(NC(=O)c4ccncc4)cc3CC(=O)N([C@H](C)CO)C[C@H]2C)cc1	none
CC(C)CC#Cc1ccc2c(c1)O[C@@H](CN(C)C(=O)Nc1ccccc1)[C@H](C)CN([C@@H](C)CO)S2(=O)=O	T cruzi growth-1 121 | T cruzi growth-2 107 | T cruzi growth-3 inactive | NIH3T3 tox inactive | NIH3T3 tox 2 78
COc1ccc(-c2ccc([C@@H]3[C@H](CO)N4CCCCN(S(=O)(=O)c5cccs5)C[C@@H]34)cc2)cc1	none (no result: IDH1 mut inh)
C[C@@H]1CN([C@@H](C)CO)C(=O)Cc2cc(NS(=O)(=O)c3cn(C)cn3)ccc2O[C@@H]1CN(C)Cc1ccc(C(=O)Nc2ccccc2N)cc1	none
C[C@H]1CN([C@@H](C)CO)S(=O)(=O)c2ccc(C#CC3CCCC3)cc2O[C@@H]1CN(C)C	T cruzi growth-1 100 | T cruzi growth-2 105 | T cruzi growth-3 inactive | NIH3T3 tox inactive | NIH3T3 tox 2 104
C[C@H]1CN([C@@H](C)CO)S(=O)(=O)c2ccc(C#CCC3CCCC3)cc2O[C@@H]1CN(C)C	none (no result: GASC1 inh)
C[C@@H]1CCCCO[C@H](CN(C)C(=O)Nc2ccc3c(c2)OCO3)[C@H](C)CN([C@H](C)CO)C(=O)c2cc(NC(=O)Nc3ccc(F)cc3)ccc2O1	Pf Dd2 inh -88, T cruzi growth-1 102 | T cruzi growth-2 100 | T cruzi growth-3 inactive | NIH3T3 tox inactive | NIH3T3 tox 2 inactive
C[C@H]1CN([C@@H](C)CO)C(=O)Cc2cc(NC(=O)c3ccncc3)ccc2O[C@@H]1CN(C)Cc1ccc(-c2ccccc2)cc1	none
C[C@H](CO)N1C[C@H](C)[C@H](CN(C)C(=O)Nc2ccc(F)cc2)OCCCC[C@H](C)Oc2ccc(NC(=O)Nc3ccc4c(c3)OCO4)cc2C1=O	none
C[C@H]1CN([C@@H](C)CO)S(=O)(=O)c2ccc(C#CC3CCCC3)cc2O[C@H]1CN(C)C	none
O=C(c1ccc(F)cc1)N1CCCCN2[C@H](CO)[C@@H](c3ccc(/C=C/c4ccccc4)cc3)[C@H]2C1	T cruzi growth-1 108 (no result: IDH1 mut inh) | T cruzi growth-2 103 | T cruzi growth-3 inactive | NIH3T3 tox inactive | NIH3T3 tox 2 104
Cn1cnc(S(=O)(=O)N2CCCCN3[C@H](CO)[C@H](c4ccc(C#CC5CCCC5)cc4)[C@H]3C2)c1	T cruzi growth-1 110.8 (no result: IDH1 mut inh) | T cruzi growth-2 95.2 | T cruzi growth-3 inactive | NIH3T3 tox inactive | NIH3T3 tox 2 105.2
CCc1cnc(N2[C@@H](C#N)[C@@H](c3ccc(C4=CCCCC4)cc3)[C@@H]2CO)s1	T cruzi growth-1 99.6 (no result: IDH1 mut inh) | T cruzi growth-2 96.3 | T cruzi growth-3 inactive | NIH3T3 tox inconclusive | NIH3T3 tox 2 59.7
COc1ccc2c3c(n(C)c2c1)[C@@H](CO)N(C(=O)NC(C)C)CC31CN(CC2CC2)C1	none (no result: T cruzi growth-1, IDH1 mut inh)
CN(C)CC(=O)N[C@H]1CC[C@H](CCNS(=O)(=O)c2ccccc2)O[C@@H]1CO	none (no result: T cruzi growth-1)
C[C@@H]1CCCCO[C@H](CN(C)S(=O)(=O)c2ccc(F)cc2)[C@@H](C)CN([C@H](C)CO)C(=O)c2cc(NC(=O)Nc3ccc(C(F)(F)F)cc3)ccc2O1	T cruzi growth-1 103 (no result: GASC1 inh) | T cruzi growth-2 109 | T cruzi growth-3 inactive | NIH3T3 tox inactive | NIH3T3 tox 2 51
O=C(O)[C@@H]1[C@@H](CO)[C@@H]2Cn3c(ccc(/C=C/c4ccccc4)c3=O)[C@@H]2N1Cc1ccc2c(c1)OCO2	T cruzi growth-1 102 (no result: Pf Dd2 inh, IDH1 mut inh) | T cruzi growth-2 inactive | T cruzi growth-3 inactive | NIH3T3 tox inactive | NIH3T3 tox 2 101
C[C@H](CO)N1C[C@H](C)[C@H](CN(C)S(=O)(=O)c2ccc(F)cc2)OCCCC[C@H](C)Oc2ccc(N(C)C)cc2C1=O	T cruzi growth-1 inconclusive (no result: IDH1 mut inh) | T cruzi growth-2 96 | T cruzi growth-3 inactive | NIH3T3 tox inactive | NIH3T3 tox 2 inactive
O=C([C@@H]1[C@@H](CO)[C@@H]2Cn3c(ccc(C4=CCCCC4)c3=O)[C@H]1N2)N1CCC(Cc2ccccc2)CC1	T cruzi growth-1 100 (no result: IDH1 mut inh) | T cruzi growth-2 inactive | T cruzi growth-3 inactive | NIH3T3 tox inactive | NIH3T3 tox 2 inactive
C[C@@H]1CN([C@@H](C)CO)C(=O)Cc2cc(NC(=O)Nc3cccc4ccccc34)ccc2O[C@H]1CN(C)Cc1ccc(Oc2ccccc2)cc1	T cruzi growth-1 inconclusive | T cruzi growth-2 105 | T cruzi growth-3 107 | NIH3T3 tox inactive | NIH3T3 tox 2 inactive
COc1cccc(-c2ccc(C3[C@H]4CNC[C@@H]3N4Cc3cccnc3)cc2)c1 (some centres undefined)	none (no result: T cruzi growth-1, IDH1 mut inh)
